Assay results from ChEMBL document CHEMBL1130208, “(1 alpha, 2 beta, 3 beta, 4 alpha)-1,2-bis[N-propyl-N-(4-phenoxybenzyl) amino]carbonyl]cyclobutane-3,4-dicarboxylic acid (A-87049): a novel potent squalene synthase inhibitor” (J Med Chem, 1997).

Legend:
Squalene synthase = biological target: T1, Squalene synthase (Rattus norvegicus, UniProt Q02769); assay: In vitro inhibitory activity against Squalene Synthase
T1 sequence (Q02769 whole entry): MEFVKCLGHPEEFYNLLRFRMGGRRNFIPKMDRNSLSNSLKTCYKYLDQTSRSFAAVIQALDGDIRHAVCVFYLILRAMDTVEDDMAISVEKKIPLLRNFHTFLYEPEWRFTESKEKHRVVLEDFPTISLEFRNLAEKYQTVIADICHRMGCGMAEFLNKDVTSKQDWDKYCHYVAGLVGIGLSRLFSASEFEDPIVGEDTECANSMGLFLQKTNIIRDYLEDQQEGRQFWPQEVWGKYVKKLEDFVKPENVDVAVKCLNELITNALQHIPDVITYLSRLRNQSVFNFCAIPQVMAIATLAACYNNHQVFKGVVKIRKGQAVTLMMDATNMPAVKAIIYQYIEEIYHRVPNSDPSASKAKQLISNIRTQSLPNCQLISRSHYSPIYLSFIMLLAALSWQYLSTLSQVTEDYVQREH
Method in brief: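 Squalene synthase inhibition measured in a rat liver microsomal enzyme assay.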

Monkey [1] = assay: In vivo percent change of LDL cholesterol in monkeys at 20 mg/kg/day for 5 days dose; type: functional, Cercopithecidae
Method in brief: (§1)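 Cynomolgus monkeys (n = 4) were given 20 mg/kg po daily for 5 days, and controls received vehicle with 0.2% methocel. Animals were fasted overnight before the last dose and bled from the femoral vein 2 h after dosing on day 5, before feeding. Plasma lipids are expressed as % change from pretreatment, with one-sample t-tests.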

Monkey [2] = assay: In vivo percent change of total cholesterol in monkeys at 20 mg/kg/day for 5 days dose c; type: functional, Cercopithecidae; method in brief: as §1
Monkey [3] = assay: In vivo percent change of HDL cholesterol in monkeys at 20 mg/kg/day for 5 days dose; type: functional, Cercopithecidae; method in brief: as §1
Monkey [4] = assay: In vivo percent change of total cholesterol in monkeys at 20 mg/kg/day for 5 days dose; type: functional, Cercopithecidae; method in brief: as §1

## CC(C)N(Cc1ccc(Oc2ccccc2)cc1)C(=O)[C@@H]1[C@H](C(=O)O)[C@@H](C(=O)O)[C@H]1C(=O)N(Cc1ccc(Oc2ccccc2)cc1)C(C)C
Squalene synthase
  IC50: 0.14 µM

## CCCN(Cc1ccc(Oc2ccccc2)cc1)C(=O)[C@@H]1[C@H](C(=O)O)[C@@H](C(=O)O)[C@H]1C(=O)N(CCC)Cc1ccc(Oc2ccccc2)cc1
Monkey [1]
  Change: -36%
Monkey [2]
  Change: -12%
Monkey [3]
  Change: -4%

## CN(Cc1cccc(Oc2ccccc2)c1)C(=O)[C@@H]1[C@H](C(=O)O)[C@@H](C(=O)O)[C@H]1C(=O)N(C)Cc1cccc(Oc2ccccc2)c1
Squalene synthase
  IC50: 8 µM

## CN(Cc1ccc(OCc2ccccc2)cc1)C(=O)[C@@H]1[C@H](C(=O)O)[C@@H](C(=O)O)[C@H]1C(=O)N(C)Cc1ccc(OCc2ccccc2)cc1
Squalene synthase
  IC50: 10 µM

## CC[C@H](C)C(=O)O[C@H]1C[C@@H](C)C=C2C=C[C@H](C)[C@H](CC[C@@H]3C[C@@H](O)CC(=O)O3)[C@H]21 [LOVASTATIN]
Monkey [1]
  Change: -21%
Monkey [4]
  Change: -19%
Monkey [3]
  Change: -12%
